OX1R antag-1 = blocks the human orexin 1 receptor; CHO/OX1R cells, Fluo-8 calcium fluorescence, orexin A; O43613; 330,000 compounds, 0.43% hits; AID 434989; inhibition, % at 5 µM;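 active = inhibition above its plate's threshold, mean inhibition of all tested compounds on the plate plus 3 SD, cut at about 37% in these data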
Target sequence (O43613 whole entry, looked up): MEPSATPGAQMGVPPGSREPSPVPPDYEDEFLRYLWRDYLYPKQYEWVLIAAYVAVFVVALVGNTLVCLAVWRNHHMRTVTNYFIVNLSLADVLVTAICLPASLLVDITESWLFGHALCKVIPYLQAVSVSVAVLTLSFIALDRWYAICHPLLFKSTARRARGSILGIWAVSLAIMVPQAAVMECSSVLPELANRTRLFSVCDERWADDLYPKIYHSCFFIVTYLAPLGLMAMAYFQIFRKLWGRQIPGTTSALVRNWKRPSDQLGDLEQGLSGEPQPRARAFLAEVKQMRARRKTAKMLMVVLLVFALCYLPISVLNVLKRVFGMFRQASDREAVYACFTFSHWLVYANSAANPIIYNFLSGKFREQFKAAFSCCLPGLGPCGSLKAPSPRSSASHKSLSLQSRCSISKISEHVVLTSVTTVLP
GalR3 antag = blocks the human galanin receptor 3; O60755; HEK293 GalR3-CNG cAMP membrane potential fluorescence; galR3 body fused to GalR1 C-terminus; inhibition, % at 3 µM; 360,000 compounds, 0.44% hits; AID 651719;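 active = inhibition above the screen-wide average plus 3 SD, cut at about 13% in these data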;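 note: forskolin and galanin both at EC90 stimulate the cells; cAMP rise reported by CNG channel membrane potential dye signal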
CHO parental Ca = counter-screen for OX1R antagonists: effect in parental CHO cells; parental CHO-K1, ATP-induced calcium, Fluo-8 fluorescence; inhibition, % at 5.6 µM; 330,000 compounds, 0.63% hits; AID 463079;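 active = inhibition above that plate's mean sample inhibition plus 3 SD, cut at about 26% in these data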
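Test system: untransfected parental CHO cell line; also added: ATP stimulus; dosing: 5.6 µM, single dose; signal: calcium-sensitive Fluo-8 fluorescence; measure: percent inhibition of ATP-evoked calcium rise, normalized to controls; benchmarks: low control ATP plus DMSO, high control DMSO only; replication: one well per compound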
OX1R antag-2 = blocks the human orexin 1 receptor | inhibition, % at 6.6 µM | 330,000 compounds, 1.8% hits | AID 485270 | O43613 | OX1R-expressing cells, FRET antagonist read-out; in the data active = inhibition mostly above about 38%, no sharp cut-off; inactive = mostly below about 40%
GPR7 antagonist = blocks human GPR7 receptor signaling | AID 1861 | inhibition, % at 4.4 µM | P48145 | GPR7-expressing cells, fluorescence antagonist assay | 290,000 compounds, 1.1% hits; in the data active = inhibition above about 16%, passing the limit was not always enough;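 note: cells stimulated with the agonist NPW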
Target sequence (P48145 whole entry, looked up): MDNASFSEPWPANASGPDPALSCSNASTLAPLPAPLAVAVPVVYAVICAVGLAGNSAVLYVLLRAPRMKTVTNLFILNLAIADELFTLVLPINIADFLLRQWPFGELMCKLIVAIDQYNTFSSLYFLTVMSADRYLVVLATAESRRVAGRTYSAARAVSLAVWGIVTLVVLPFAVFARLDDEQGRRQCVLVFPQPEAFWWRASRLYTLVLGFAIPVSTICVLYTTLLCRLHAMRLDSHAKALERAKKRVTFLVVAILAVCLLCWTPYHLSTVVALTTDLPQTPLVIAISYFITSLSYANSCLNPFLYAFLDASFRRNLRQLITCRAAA
OX1R Ca confirm = confirmation of human orexin 1 receptor antagonists; shares compounds with OX1R antag-1; CHO/OX1R cells, orexin A calcium Fluo-8 fluorescence; inhibition, % at 5 µM; 1,100 compounds, 38% hits; in the data active = inhibition above about 29%
CHO Ca counter = signal in parental CHO cells, OX1R antagonist counter-screen; parental CHO-K1, ATP-induced calcium, Fluo-8 fluorescence; 1,100 compounds, 9.3% hits; inhibition, % at 5.6 µM; shares compounds with OX1R antag-1;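 active = inhibition above a per-plate limit, the mean inhibition of that plate's test compounds plus 3 SD, cut at about 25% in these data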
OX1R HTRF confirm = confirmation of human orexin 1 receptor antagonists, HTRF format; shares compounds with OX1R antag-2; OX1R-expressing cells, HTRF antagonist assay; inhibition, % at 6.6 µM; 1,800 compounds, 49% hits; in the data active = inhibition above about 55%;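 note: CHO cells expressing OX1R stimulated with orexin A at about EC80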
CHO-K1 HTRF cnt = counter-screen for OX1R antagonists: effect in parental CHO-K1 cells; AID 493232; inhibition, % at 6.6 µM; 1,800 compounds, 48% hits; shares compounds with OX1R antag-2; HTRF counterscreen; in the data active = inhibition above about 17%
Large screens that a line does not name were inactive (follow-up assays come after a bar, where shown). Sampled rows, rich in hits. Any-hit rate of the full collection: about 3.1%.

Cc1ccsc1C(=O)N1CCCC(N(C)Cc2ccccc2)C1 (centres undefined)	none | OX1R Ca confirm inactive | CHO Ca counter inactive
On1c(-c2ccccc2)nc2ccccc21	none
NS(=O)(=O)c1cccc(NC(=O)Nc2ccc(Cl)cc2)c1	none | OX1R Ca confirm inactive | CHO Ca counter inactive
O=C(OCc1ccc(F)cc1)c1cccnc1Cl	none
Cc1ccc(CNC(=O)c2cc3ccccc3oc2=O)cc1	none (no result: GPR7 antagonist)
CN(c1ccccc1)S(=O)(=O)c1cccc(NC(=O)COc2ccccc2)c1	none (no result: GPR7 antagonist) | OX1R Ca confirm inactive | CHO Ca counter inactive
Cc1cnc(NC(=O)c2cc3c(C)nn(-c4ccccc4)c3s2)s1	OX1R antag-1 77, OX1R antag-2 56 | OX1R Ca confirm 73 | CHO Ca counter inactive | OX1R HTRF confirm 93 | CHO-K1 HTRF cnt inactive
COC(=O)C(C(C)=O)C1=C/C(=N\S(=O)(=O)c2ccc(C)cc2)c2ccccc2C1=O (centres undefined)	OX1R antag-1 97, OX1R antag-2 106 (no result: GalR3 antag) | OX1R Ca confirm 50 | CHO Ca counter inactive | OX1R HTRF confirm 94 | CHO-K1 HTRF cnt inactive
COCCN(C(=O)COC(=O)c1cnc(C)cn1)c1c(N)n(Cc2ccccc2)c(=O)[nH]c1=O	none (no result: GPR7 antagonist)
O=C(O)c1ccc(N=N/C(=N\Nc2ccc(C(=O)O)cc2)c2ccccc2)cc1	none (no result: GPR7 antagonist)
CCCn1c(SCC(=O)NC2CCCCC2)nnc1-c1ccccn1	none
COC(c1ccccc1)c1nnc(CCC(=O)NCc2cccc(-n3cccn3)c2)o1 (centres undefined)	none
COC(=O)c1ccccc1NC(=O)c1sc(=S)n(C)c1N	OX1R antag-1 78, OX1R antag-2 93 | OX1R Ca confirm 97 | CHO Ca counter inactive | OX1R HTRF confirm 94 | CHO-K1 HTRF cnt inactive
CCOc1ccc(N=C2NC(=O)S/C2=C\c2ccc(Cl)cc2)cc1	none
Cn1c(CSc2ncccn2)nnc1SCC(=O)N1CCCc2ccccc21	none | OX1R Ca confirm inactive | CHO Ca counter inactive
Cn1cc(/C=C(\C#N)C(=O)Nc2ccccc2O)c2ccccc21	OX1R antag-1 57, OX1R antag-2 68 (no result: GalR3 antag) | OX1R Ca confirm 57 | CHO Ca counter inactive | OX1R HTRF confirm 89 | CHO-K1 HTRF cnt inactive
CN(Cc1c(C(=O)N/N=C/c2cccc(Cl)c2)nnn1-c1nonc1N)c1ccccc1	none | OX1R Ca confirm inactive | CHO Ca counter inactive
CCOC(=O)c1ccc(NC(=O)[C@@H]2CCC(=O)N2C2OC(=O)c3c2ccc(OC)c3OC)cc1 (some centres undefined)	none (no result: OX1R antag-1, CHO parental Ca, OX1R antag-2, GPR7 antagonist)
O=C(CSc1ccc(Br)c2cccc(Cl)c12)Nc1ccc(S(=O)(=O)Nc2nccs2)cc1	OX1R antag-1 80, OX1R antag-2 97 | OX1R Ca confirm 74 | CHO Ca counter inactive | OX1R HTRF confirm 90 | CHO-K1 HTRF cnt inactive
COc1ccc(CC(=O)OCC(=O)Nc2cccnc2Cl)cc1OC	none
Fc1cccc(Nc2nc3ccccc3n3cnnc23)c1	OX1R antag-2 53 | OX1R Ca confirm 37 | CHO Ca counter inactive | OX1R HTRF confirm 86 | CHO-K1 HTRF cnt inactive
COc1ccc(OC)c(CCNC(=O)Cn2ccc3cc(S(=O)(=O)N4CCCC4)ccc32)c1	OX1R antag-2 54 | OX1R Ca confirm inactive | CHO Ca counter inactive | OX1R HTRF confirm 63 | CHO-K1 HTRF cnt inactive
Cc1ccc(N(C)S(=O)(=O)c2cccc(C(=O)NCC(c3cccs3)N3CCOCC3)c2)cc1 (centres undefined)	OX1R antag-1 47, OX1R antag-2 78 (no result: GPR7 antagonist) | OX1R Ca confirm 38 | CHO Ca counter inactive | OX1R HTRF confirm 94 | CHO-K1 HTRF cnt inactive
CCOc1ccc(S(=O)(=O)Nc2ccc(C(=O)N3CCCC3)cc2)cc1	none
Cc1cc(C)c(S(=O)(=O)N(C)CC(=O)NCc2cccnc2)c(C)c1	none
NC(=O)CN1C(=O)NC2(CCCc3sccc32)C1=O (centres undefined)	none
CNC(=S)NNC(=O)c1cc(-c2cccnc2)nc2ccccc12	none
Cc1ccc(Cn2nc(C)cc2C(=O)Nc2ccc(Cl)cc2)cc1	OX1R antag-2 56 | OX1R Ca confirm inactive | CHO Ca counter inactive | OX1R HTRF confirm 62 | CHO-K1 HTRF cnt inactive
OCCCNc1nc(-c2ccc(Cl)cc2)nnc1-c1ccc(Br)cc1	none
COc1ccccc1NC(=O)N1CCN(C)CC1	none
COc1ccc(C(=O)COc2ccccc2C(=O)Nc2ccccc2)cc1	OX1R antag-1 42, OX1R antag-2 71 | OX1R Ca confirm 37 | CHO Ca counter inactive | OX1R HTRF confirm 60 | CHO-K1 HTRF cnt inactive
Cc1ccc(N(CC(=O)NCCc2ccccc2)S(=O)(=O)c2c(C)noc2C)cc1	OX1R antag-1 70, OX1R antag-2 85 | OX1R Ca confirm 44 | CHO Ca counter inactive | OX1R HTRF confirm 82 | CHO-K1 HTRF cnt inactive
CNc1ccc(Oc2c(F)c(F)nc(F)c2F)cc1	none | OX1R Ca confirm inactive | CHO Ca counter inactive
S=C(NCc1ccc2c(c1)OCO2)NC1CC1	none
COc1ccccc1C(=O)Nc1nnc(-c2ccco2)s1	OX1R antag-1 55, OX1R antag-2 59 | OX1R Ca confirm inactive | CHO Ca counter inactive | OX1R HTRF confirm 56 | CHO-K1 HTRF cnt inactive
Cc1ccc2nc(N=C(N)N)nc(C)c2c1	none
CN(Cc1c(C(=O)N/N=C/c2ccc(O)cc2)nnn1-c1nonc1N)c1ccccc1	OX1R antag-1 80, OX1R antag-2 95 | OX1R Ca confirm 37 | CHO Ca counter inactive | OX1R HTRF confirm 79 | CHO-K1 HTRF cnt inactive
CCOC(=O)c1ccc2nc(NC(=O)c3ccco3)sc2c1	OX1R antag-2 81 | OX1R Ca confirm 35 | CHO Ca counter inactive | OX1R HTRF confirm 86 | CHO-K1 HTRF cnt 18
COc1ccc(/C=N/NC(=O)c2ccc3ccccc3c2)cc1OS(=O)(=O)c1ccc(NC(C)=O)cc1	OX1R antag-1 60, OX1R antag-2 63 | OX1R Ca confirm 41 | CHO Ca counter inactive | OX1R HTRF confirm inactive | CHO-K1 HTRF cnt inactive
Cc1nc2ccc(-c3nc4ccccc4o3)cc2[nH]1	OX1R antag-1 50, OX1R antag-2 105 | OX1R Ca confirm 33 | CHO Ca counter inactive | OX1R HTRF confirm 94 | CHO-K1 HTRF cnt inactive
O=C(Nc1cccc(Cl)c1)c1ccc(F)c(S(=O)(=O)NCc2ccc3c(c2)OCO3)c1	OX1R antag-1 59, OX1R antag-2 83 | OX1R Ca confirm 48 | CHO Ca counter inactive | OX1R HTRF confirm 76 | CHO-K1 HTRF cnt inactive

Assay outcomes (PubChem BioAssay)
